# Source: ChEMBL document CHEMBL1649289, “Paradoxical growth of Candida dubliniensis does not preclude in vivo response to echinocandin therapy” (2009)
# Legend:
# Assay type in all cases: functional
# Candida dubliniensis [1] = experiment: Antifungal activity against Candida dubliniensis FMR 10034 infected in OF1 mouse assessed as fungal count in kidney at 1 mg/kg/day, iv […]
# Outline: (§1)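 Immunocompetent male OF1 mice, 10 per group, were challenged i.v. with 1.5 × 10^7 CFU. Drug was given i.v. once daily at 1 or 10 mg/kg for 3 days, starting 24 h post-challenge; controls were untreated. Mice were killed 1 day after the last dose. Kidneys and spleen were homogenized in saline, serial 10-fold dilutions were plated on Sabouraud agar at 35°C for 3 days, and mean log10 CFU was reported.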
# Candida dubliniensis [2] = experiment: Antifungal activity against Candida dubliniensis 10032 by hemocytometry
# Outline: (§2)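 Minimal fungicidal concentration from the broth dilution test, defined as the lowest drug level giving ≥99.9% reduction in CFU/ml. Inocula were adjusted by hemocytometer.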
# Candida dubliniensis [3] = experiment: Antifungal activity against Candida dubliniensis 10035 by hemocytometry; outline: as §2
# Candida dubliniensis [4] = experiment: Antifungal activity against Candida dubliniensis 10032 after 24 hrs; conditions: Candida dubliniensis, 10032, 24 h
# Outline: (§3)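 CLSI M27-A3 broth microdilution. Yeast inoculum was adjusted with a hemocytometer. MIC was read at 24 h or 48 h as the lowest concentration giving 50% growth inhibition.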
# Candida dubliniensis [5] = experiment: Antifungal activity against Candida dubliniensis 10034 after 48 hrs; conditions: Candida dubliniensis, 10034, 48 h; outline: as §3
# Candida dubliniensis [6] = experiment: Antifungal activity against Candida dubliniensis 9453 after 48 hrs; conditions: Candida dubliniensis, 9453, 48 h; outline: as §3
# Candida dubliniensis [7] = experiment: Antifungal activity against Candida dubliniensis FMR 10034 infected in OF1 mouse assessed as fungal count in spleen at 10 mg/kg/day, iv […]; outline: as §1
# Candida dubliniensis [8] = experiment: Antifungal activity against Candida dubliniensis 10034 after 24 hrs; conditions: Candida dubliniensis, 10034, 24 h; outline: as §3
# Candida dubliniensis [9] = experiment: Antifungal activity against Candida dubliniensis 10035 assessed as compound concentration at which paradoxical growth of observed after 48 hrs
# Outline: (§4)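 In the same broth dilution (CLSI M27-A3) tests, read at 24 or 48 h, this is the range of drug concentrations over which paradoxical growth appeared. It was not set when growth occurred across the whole tested range (trailing).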
# Candida dubliniensis [10] = experiment: Antifungal activity against Candida dubliniensis 10032 after 48 hrs; conditions: Candida dubliniensis, 10032, 48 h; outline: as §3
# Candida dubliniensis [11] = experiment: Antifungal activity against Candida dubliniensis 9456 after 48 hrs; conditions: Candida dubliniensis, 9456, 48 h; outline: as §3
# Candida dubliniensis [12] = experiment: Antifungal activity against Candida dubliniensis 10033 by hemocytometry; outline: as §2
# Candida dubliniensis [13] = experiment: Antifungal activity against Candida dubliniensis 10034 by hemocytometry; outline: as §2
# Candida dubliniensis [14] = experiment: Antifungal activity against Candida dubliniensis 10035 after 48 hrs; conditions: Candida dubliniensis, 10035, 48 h; outline: as §3
# Candida dubliniensis [15] = experiment: Antifungal activity against Candida dubliniensis FMR 10032 infected in OF1 mouse assessed as fungal count in spleen at 10 mg/kg/day, iv […]; outline: as §1
# Candida dubliniensis [16] = experiment: Antifungal activity against Candida dubliniensis FMR 10034 infected in OF1 mouse assessed as fungal count in spleen at 1 mg/kg/day, iv […]; outline: as §1
# Candida dubliniensis [17] = experiment: Antifungal activity against Candida dubliniensis FMR 10032 infected in immunosuppressed OF1 mouse assessed as fungal count in spleen at 1 mg/kg/day, iv […]
# Outline: (§5)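 Male OF1 mice, 10 per group, were immunosuppressed on infection day with cyclophosphamide 200 mg/kg i.p. plus 5-fluorouracil 150 mg/kg i.v., then challenged i.v. with 1.5 × 10^5 CFU. Drug was given at 1 mg/kg i.v. once daily for 5 days, starting 24 h after challenge. One day after treatment ended, kidney and spleen homogenates were plated in 10-fold dilutions on Sabouraud agar (35°C, 3 days) and mean log10 CFU was reported.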
# Candida dubliniensis [18] = experiment: Antifungal activity against Candida dubliniensis FMR 10032 infected in OF1 mouse assessed as fungal count in kidney at 10 mg/kg/day, iv […]; outline: as §1
# Candida dubliniensis [19] = experiment: Antifungal activity against Candida dubliniensis FMR 10034 infected in OF1 mouse assessed as fungal count in kidney at 10 mg/kg/day, iv […]; outline: as §1
# Candida dubliniensis [20] = experiment: Antifungal activity against Candida dubliniensis 10034 assessed as compound concentration at which paradoxical growth of observed after 48 hrs; outline: as §4
# Candida dubliniensis [21] = experiment: Antifungal activity against Candida dubliniensis FMR 10034 infected in immunosuppressed OF1 mouse assessed as fungal count in kidney at 1 mg/kg/day, iv […]; outline: as §5
# Candida dubliniensis [22] = experiment: Antifungal activity against Candida dubliniensis 10033 assessed as compound concentration at which paradoxical growth of observed after 24 hrs; outline: as §4
# Candida dubliniensis [23] = experiment: Antifungal activity against Candida dubliniensis 10033 assessed as compound concentration at which paradoxical growth of observed after 48 hrs
# Outline: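 Broth dilution susceptibility testing of yeasts per CLSI reference method M27-A3, with inocula adjusted by hemocytometer count. Wells were read at 24 and 48 h. The paradoxical growth range is the span of drug concentrations (μg/ml) over which growth reappeared above the inhibitory concentration. Where growth occurred across the entire concentration range (trailing), no range was determined.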
# Candida dubliniensis [24] = experiment: Antifungal activity against Candida dubliniensis 10033 after 24 hrs; conditions: Candida dubliniensis, 10033, 24 h; outline: as §3
# Candida dubliniensis [25] = experiment: Antifungal activity against Candida dubliniensis FMR 10034 infected in immunosuppressed OF1 mouse assessed as fungal count in spleen at 1 mg/kg/day, iv […]; outline: as §5
# Candida dubliniensis [26] = experiment: Antifungal activity against Candida dubliniensis 9456 by hemocytometry; outline: as §2
# Candida dubliniensis [27] = experiment: Antifungal activity against Candida dubliniensis 9453 assessed as compound concentration at which paradoxical growth of observed after 24 hrs; outline: as §4
# Candida dubliniensis [28] = experiment: Antifungal activity against Candida dubliniensis 10031 assessed as compound concentration at which paradoxical growth of observed after 24 hrs; outline: as §4
# Candida dubliniensis [29] = experiment: Antifungal activity against Candida dubliniensis 9456 after 24 hrs; conditions: Candida dubliniensis, 9456, 24 h; outline: as §3
# Candida dubliniensis [30] = experiment: Antifungal activity against Candida dubliniensis 9453 by hemocytometry; outline: as §2
# Candida dubliniensis [31] = experiment: Antifungal activity against Candida dubliniensis FMR 10032 infected in OF1 mouse assessed as fungal count in kidney at 1 mg/kg/day, iv […]; outline: as §1
# Candida dubliniensis [32] = experiment: Antifungal activity against Candida dubliniensis 9456 assessed as compound concentration at which paradoxical growth of observed after 24 hrs; outline: as §4
# Candida dubliniensis [33] = experiment: Antifungal activity against Candida dubliniensis 10031 by hemocytometry; outline: as §2
# Candida dubliniensis [34] = experiment: Antifungal activity against Candida dubliniensis 10031 after 24 hrs; conditions: Candida dubliniensis, 10031, 24 h; outline: as §3
# Candida dubliniensis [35] = experiment: Antifungal activity against Candida dubliniensis 10034 assessed as compound concentration at which paradoxical growth of observed after 24 hrs; outline: as §4
# Candida dubliniensis [36] = experiment: Antifungal activity against Candida dubliniensis 10035 after 24 hrs; conditions: Candida dubliniensis, 10035, 24 h; outline: as §3
# Candida dubliniensis [37] = experiment: Antifungal activity against Candida dubliniensis FMR 10032 infected in OF1 mouse assessed as fungal count in spleen at 1 mg/kg/day, iv […]; outline: as §1
# Candida dubliniensis [38] = experiment: Antifungal activity against Candida dubliniensis 9453 after 24 hrs; conditions: Candida dubliniensis, 9453, 24 h; outline: as §3
# Candida dubliniensis [39] = experiment: Antifungal activity against Candida dubliniensis 10033 after 48 hrs; conditions: Candida dubliniensis, 10033, 48 h; outline: as §3
# Candida dubliniensis [40] = experiment: Antifungal activity against Candida dubliniensis FMR 10032 infected in immunosuppressed OF1 mouse assessed as fungal count in kidney at 1 mg/kg/day, iv […]; outline: as §5
# Candida dubliniensis [41] = experiment: Antifungal activity against Candida dubliniensis 10031 after 48 hrs; conditions: Candida dubliniensis, 10031, 48 h; outline: as §3
smiles,measurement,setting,value
CC[C@H](C)C[C@H](C)CCCCCCCCC(=O)N[C@H]1C[C@@H](O)[C@@H](NCCN)NC(=O)[C@@H]2[C@@H](O)CCN2C(=O)[C@H]([C@H](O)CCN)NC(=O)[C@H]([C@H](O)[C@@H](O)c2ccc(O)cc2)NC(=O)[C@@H]2C[C@@H](O)CN2C(=O)[C@H]([C@@H](C)O)NC1=O [CASPOFUNGIN],log10cfu,Candida dubliniensis [1],4.5
same,MFC,Candida dubliniensis [2],4 µg/mL
same,MFC,Candida dubliniensis [3],0.5 µg/mL
same,MIC50,Candida dubliniensis [4],0.06 µg/mL
same,MIC50,Candida dubliniensis [5],0.25 µg/mL
same,MIC50,Candida dubliniensis [6],0.25 µg/mL
same,log10cfu,Candida dubliniensis [7],3.89
same,MIC50,Candida dubliniensis [8],0.125 µg/mL
same,Activity,Candida dubliniensis [9],8 µg/mL
same,MIC50,Candida dubliniensis [10],0.06 µg/mL
same,MIC50,Candida dubliniensis [11],0.25 µg/mL
same,MFC,Candida dubliniensis [12],> 16 µg/mL
same,MFC,Candida dubliniensis [13],> 16 µg/mL
same,MIC50,Candida dubliniensis [14],0.06 µg/mL
same,log10cfu,Candida dubliniensis [15],3.38
same,log10cfu,Candida dubliniensis [16],4.21
same,log10cfu,Candida dubliniensis [17],1.26
same,log10cfu,Candida dubliniensis [18],3.08
same,log10cfu,Candida dubliniensis [19],4.09
same,Activity,Candida dubliniensis [20],1 µg/mL
same,log10cfu,Candida dubliniensis [21],3.39
same,Activity,Candida dubliniensis [22],8 µg/mL
same,Activity,Candida dubliniensis [23],2 µg/mL
same,MIC50,Candida dubliniensis [24],0.25 µg/mL
same,log10cfu,Candida dubliniensis [25],2.08
same,MFC,Candida dubliniensis [26],> 16 µg/mL
same,Activity,Candida dubliniensis [27],8 µg/mL
same,Activity,Candida dubliniensis [28],8 µg/mL
same,MIC50,Candida dubliniensis [29],0.25 µg/mL
same,MFC,Candida dubliniensis [30],> 16 µg/mL
same,log10cfu,Candida dubliniensis [31],3.41
same,Activity,Candida dubliniensis [32],8 µg/mL
same,MFC,Candida dubliniensis [33],> 16 µg/mL
same,MIC50,Candida dubliniensis [34],0.125 µg/mL
same,Activity,Candida dubliniensis [35],16 µg/mL
same,MIC50,Candida dubliniensis [36],0.06 µg/mL
same,log10cfu,Candida dubliniensis [37],3.56
same,MIC50,Candida dubliniensis [38],0.25 µg/mL
same,MIC50,Candida dubliniensis [39],0.25 µg/mL
same,log10cfu,Candida dubliniensis [40],1.77
same,MIC50,Candida dubliniensis [41],0.25 µg/mL
